Assay results collected from several papers.
Lines come from different studies, so protocols differ.
Target: Serine/threonine-protein kinase PAK 3 (PAK3, Homo sapiens, UniProt O75914)

Compound | observed | method | concentration | remaining binding
O=C(NCCCN1CCOCC1)c1ccc(Nc2nccc(-c3cc4ccccc4s3)n2)cc1 | binding | competition with immobilised ligand | 1 µM | 71%
CC(=O)Nc1c(C(C)=O)c(=O)n(C)c2nc(-c3ccc(Cl)cc3Cl)c(-c3ccc(Cl)cc3)cc12 | cell-free assay | competition with immobilised ligand | 1 µM | 100%
O=C(c1ccc(Nc2nccc(-c3cc4ccccc4s3)n2)cc1)N1CCC(N2CCCC2)CC1 | binding | competition with immobilised ligand | 1 µM | 39%
C[C@@H]1CCN(c2nccc(-c3cnn4ncccc34)n2)C1 | binding | – | 1 µM | 85%
O=C(NCC1CCOCC1)c1n[nH]cc1NC(=O)c1c(F)cccc1F | binding | competition with immobilised ligand | 1 µM | 100%
c1cncc(-c2cccc(Nc3nccc(NC4CCCCC4)n3)c2)c1 | binding | competition with immobilised ligand | 10 µM | 38%
O=C(Nc1ccc(Oc2ccc(F)cc2)cc1)N1CCc2ncccc2[C@H]1c1ccc(F)cc1 | cell-free assay | competition with immobilised ligand | 1 µM | 100%
CCN1CCN(Cc2ccc(C(=O)Nc3ccc(C)c(Oc4ccc5c(c4)CC(=O)N5)c3)cc2C(F)(F)F)CC1 | binding | competition with immobilised ligand | 1 µM | 98%
COc1ccnn2ncc(-c3ccnc(N(C)C)n3)c12 | binding | – | 1 µM | 100%
CN([C@@H]1CCc2c(CC(=O)O)c3ccccc3n2C1)S(=O)(=O)c1ccc(F)cc1 | cell-free assay | competition with immobilised ligand | 1 µM | 98%
O=C(c1ccc(Nc2ncc(Cl)c(-c3ccc(Cl)s3)n2)cc1)N1CCC(N2CCCC2)CC1 | binding | competition with immobilised ligand | 1 µM | 38%
CN(C)c1nccc(-c2cnn3ncccc23)n1 | binding | – | 1 µM | 100%
CCC(=N\O)/C(C)=C/c1ccc(F)cc1 | cell-free assay | competition with immobilised ligand | 1 µM | 89%
N[C@@H]1CCN(c2nccc(-c3cnn4ncccc34)n2)C1 | binding | – | 1 µM | 99%
COc1cnc(Nc2cccc(S(N)(=O)=O)c2)nc1N1CCN(c2ccccc2)CC1 | binding | competition with immobilised ligand | 1 µM | 100%
c1cnn2ncc(-c3ccnc(N4CCC45COC5)n3)c2c1 | binding | – | 1 µM | 88%
C[C@H](c1cccc(C#N)c1)n1cc(Cl)cc(C(N)=O)c1=N | cell-free assay | competition with immobilised ligand | 1 µM | 88%
Nc1ncc2c(n1)-c1c([nH]c3ccc(C#CC4CC4)cc13)CCCC2 | binding | competition with immobilised ligand | 1 µM | 90%
CSc1cccnc1N1CCN(Cc2nc3ccccc3[nH]2)CC1 | cell-free assay | competition with immobilised ligand | 1 µM | 87%
Cc1cnn2ncc(-c3ccnc(N(C)C)n3)c2c1 | binding | – | 1 µM | 100%
FC(F)(F)Oc1cccc(-c2cnc3ccc(-c4ccncc4)nn23)c1 | cell-free assay | competition with immobilised ligand | 5 µM | 100%
